Experimental data as given in publication PMC10543179 (iScience, 2023).
Several values for one entry are separate records, joined by “and”; a condition that tells them apart may be missing. Equal entries are not always repeated. Where two headings read alike, the source gives them in different places. Marks after values point to notes of the source that are not given here.

How the values were obtained:
CAL27 = assay: MTT cell viability assay; type: cell-based, Human; details: for IC25 CAL27 / IC75 CAL27: 24 h, mean ± SD; for IC50: Homo sapiens, CAL-27, 24 h, read-out: IC50 CAL27
Procedure, shortened: (§1)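 Cells were seeded at 10^4/well and left overnight, then exposed 24 h to 0.8–100 µmol/L test compound, with DMSO as control. MTT (5 mg/mL) was added for 2 h at 37 °C; formazan was dissolved in DMSO and read at 570 nm. IC25/50/75 came from viability curves, triplicate wells, ≥3 independent experiments, mean ± SD. Media: HeLa and CAL27 DMEM/10% FBS; MCF7 DMEM/F12/10% FBS plus insulin; MCF10A DMEM/F12/5% horse serum plus insulin.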

[1] = system: HeLa, MCF7, CAL27 and MCF10A cell lines; assay: MTT cell viability assay, summary among cell lines; type: cell-based; details: Homo sapiens, 24 h, read-out: IC50 values among different cell lines
Procedure, shortened: as §1

MCF7 = assay: MTT cell viability assay; type: cell-based, Human; details: for IC25 MCF7 / IC75 MCF7: 24 h, mean ± SD; for IC50: Homo sapiens, MCF7, 24 h, read-out: IC50 MCF7
Procedure, shortened: as §1

[2] = Solubility in DMSO-d6 when preparing NMR solutions; type: physicochemical; details: DMSO-d6, 25 °C, organic solvent or mixture
MCF10A = assay: MTT cell viability assay; type: cell-based, Human; details: 24 h; for IC25 MCF10A / IC75 MCF10A: mean ± SD; for IC50: Homo sapiens, MCF-10A, read-out: IC50 MCF10A
Procedure, shortened: as §1

HeLa = assay: MTT cell viability assay; type: cell-based, Human; details: 24 h; for IC25 HeLa / IC75 HeLa: mean ± SD; for IC50: Homo sapiens, HeLa, read-out: IC50 HeLa
Procedure, shortened: as §1

[3] = 13C NMR lactate transport assay; type: biochemical; details: 1% mol carrier to lipid, 50 mM NaCl, 0.5 mM MnCl2
Procedure, shortened: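 POPC vesicles loaded with 13C-carboxyl-labelled sodium L-lactate (200 mM NaLac, 20 mM NaH2PO4, pH 7.2), then dialysed against 150 mM Na2SO4, 20 mM NaH2PO4, pH 7.2 to remove unencapsulated lactate. 13C NMR spectra were taken after the NaCl pulse with the test compound, then after MnCl2, which affects only extravesicular lactate signals.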

[4] = ISE chloride efflux assay, Cl−/NO3− exchange; type: biochemical; details: read-out: EC50 Cl^−/NO3^−; chloride efflux at 300 s, 0.5 mM POPC, pH 7.2
Procedure, shortened: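 POPC vesicles (200 nm) held 489 mM NaCl, 5 mM NaH2PO4, pH 7.2, and were dialysed into and dispersed in 489 mM NaNO3, 5 mM NaH2PO4, pH 7.2; final lipid 0.5 mM. Test compound in DMSO was added at t = 0, with DMSO as blank. Chloride release was followed by chloride-selective electrode for 300 s, then Triton-X lysis set 100% release. EC50 and Hill coefficient were derived.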

HeLa cells [5] = assay: Combination therapy of 1 and CisPt; type: cell-based, Human
HeLa cells [6] = assay: Lactate transport experiments; type: cell-based, Human; details: for Extra- and intracellular lactate levels in the presence of Syro compared with Syro alone: 3.9 μM compound, Syro 10 μM 1 h pre-treatment, 60 and 120 min
Procedure, shortened: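 HeLa cells were seeded at 10^5 cells/mL and left overnight, then treated 60 and 120 min; test compounds were at 3.9 µM, with DMSO as control. Medium was kept for extracellular lactate. Cells were washed, permeabilised 5 min with 0.2 M HCl in PBS, and neutralised with 1 M Tris base. Extracts were mixed 1:1 with Lactate-Glo reagent, and luminescence was read after 1 h against a standard curve. Values were normalised to BCA protein after 2% SDS lysis.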

[7] = read-out: EC50 Cl^−/HCO3^−; chloride efflux at 300 s, POPC vesicles; cited from earlier work
[8] = deprotonated form, calculated; cited from earlier work
[9] = read-out: EC50 Cl^−/NO3^−; chloride efflux at 300 s, POPC vesicles; cited from earlier work

Row | IC50 (MCF7) [µM] | IC50 (HeLa) [µM] | EC50 [4] [nM] | SMILES | IC25 CAL27 (CAL27) [µM] | IC75 CAL27 (CAL27) [µM] | IC50 (CAL27) [µM] | IC50 [1] [µM] | IC25 MCF7 (MCF7) [µM] | IC75 MCF7 (MCF7) [µM] | IC25 MCF10A (MCF10A) [µM] | IC75 MCF10A (MCF10A) [µM] | IC50 (MCF10A) [µM] | IC25 HeLa (HeLa) [µM] | IC75 HeLa (HeLa) | further results
1 | 5.58 ± 1.17 | 3.36 ± 0.19 | 3.7 ± 0.4 | COc1cc(-c2cn(-c3ccc(C(C)(C)C)cc3)nn2)[nH]c1/C=N/C12CC3CC(CC(C3)C1)C2.Cl [Compound 1, N-((E)-(5-(1-(4-(tert-butyl)phenyl)-1H-1,2,3-triazol-4-yl)-3-methoxy-1H-pyrrol-2-yl)methylene)adamantan-1-aminium chloride] | 2.68 ± 0.18 | 4.00 ± 0.50 | 3.27 ± 0.27 | 3.3 to 7.7 | 4.00 ± 1.22 | 7.91 ± 1.42 | 5.36 ± 1.09 | 11.22 ± 3.94 | 7.66 ± 1.86 | 2.85 ± 0.16 | 3.9 µM and 3.95 ± 0.26 µM | solubility [2]: < 50 mM; Lactate efflux from vesicles seen by 13C NMR after NaCl pulse and MnCl2 [3]: facilitates lactate efflux; Effect of combination therapy with CisPt on cell viability (HeLa cells [5]; 1 at IC10, IC25, IC50, IC75 for 24 h, then CisPt 24 h, all doses of 1): higher compared with respective monotherapy of CisPt; Type of interaction with CisPt (Combination Index) (HeLa cells [5]; higher doses of both 1 and CisPt): moderate synergic effect; Type of interaction with CisPt (Combination Index) (HeLa cells [5]; majority of the dose combinations tested): additive effect
2 | 9.06 ± 2.35 | 12.5 ± 0.98 | 16 ± 1 | COc1cc(-c2cn(-c3ccc(C(C)(C)C)cc3)nn2)[nH]c1/C=N/C1CCCC1.Cl [Compound 2, (E)-N-((5-(1-(4-(tert-butyl)phenyl)-1H-1,2,3-triazol-4-yl)-3-methoxy-1H-pyrrol-2-yl)methylene)cyclopentanaminium chloride] | 9.25 ± 2.26 | 12.35 ± 2.40 | 10.6 ± 2.06 | 4.6 to 25.4 | 4.04 ± 1.37 | 20.49 ± 3.88 | 13.62 ± 1.64 | 25.65 ± 3.97 | 18.7 ± 2.55 | 11.34 ± 0.38 | 13.77 ± 1.88 µM | –
3 | > 100 | 85.6 ± 2.94 | – | COc1cc(-c2cn(CCO)nn2)[nH]c1/C=N/C12CC3CC(CC(C3)C1)C2.Cl [Compound 5, N-((E)-(5-(1-(2-Hydroxyethyl)-1H-1,2,3-triazol-4-yl)-3-methoxy-1H-pyrrol-2-yl)methylene)adamantan-1-aminium chloride] | 86.88 ± 6.79 | >100 | 96 ± 4.79 | > 82 | >100 | >100 | 94.92 ± 5.23 | >100 | > 100 | 78.14 ± 3.00 | 93.73 ± 3.71 µM | Extra- and intracellular lactate levels in the presence of Syro compared with Syro alone (HeLa cells [6]): no significant differences
4 | 11.5 ± 1.19 | 6.31 ± 0.06 | – | COc1cc(-c2cn(-c3ccc(Cl)cc3)nn2)[nH]c1/C=N/C1CCCCC1.Cl [Compound 6, (E)-N-((5-(1-(4-Chlorophenyl)-1H-1,2,3-triazol-4-yl)-3-methoxy-1H-pyrrol-2-yl)methylene)cyclohexanaminium chloride] | 6.58 ± 2.98 | 8.44 ± 2.59 | 7.41 ± 2.77 | 4.6 to 25.4 | 9.05 ± 1.13 | 14.53 ± 1.23 | 3.49 ± 0.22 | 6.12 ± 1.56 | 4.61 ± 0.15 | 6.09 ± 0.09 | 6.54 ± 0.02 µM | EC50 [7]: 130 ± 7 nM; LogP [8]: 4.22 ^c; EC50 [9]: 32.6 ± 0.8 nM

Further lines, the molecule ahead of its results:

Row | SMILES | IC50 (MCF7) [µM] | IC50 (HeLa) [µM] | EC50 [4] [nM] | IC25 CAL27 (CAL27) [µM] | IC75 CAL27 (CAL27) [µM] | IC50 (CAL27) [µM] | IC50 [1] [µM] | IC25 MCF7 (MCF7) [µM] | IC75 MCF7 (MCF7) [µM] | IC25 MCF10A (MCF10A) [µM] | IC75 MCF10A (MCF10A) [µM] | IC50 (MCF10A) [µM] | IC25 HeLa (HeLa) [µM] | IC75 HeLa (HeLa) | further results
5 | COc1cc(-c2cn(-c3ccc(C(C)(C)C)cc3)nn2)[nH]c1/C=N/CCO.Cl [Compound 3, (E)-N-((5-(1-(4-(tert-butyl)phenyl)-1H-1,2,3-triazol-4-yl)-3-methoxy-1H-pyrrol-2-yl)methylene)-2-hydroxyethan-1-aminium chloride] | 15.8 ± 1.14 | 13.5 ± 1.05 | 8340 ± 431 | 14.62 ± 3.20 | 20.88 ± 4.45 | 17.4 ± 3.31 | 4.6 to 25.4 | 7.22 ± 0.85 | 34.69 ± 3.11 | 18.11 ± 3.23 | 35.95 ± 4.27 | 25.4 ± 1.61 | 11.98 ± 0.40 | 15.29 ± 1.87 µM | –
6 | COc1cc(-c2cn(CCO)nn2)[nH]c1/C=N/CCO.Cl [Compound 4, (E)-2-hydroxy-N-((5-(1-(2-hydroxyethyl)-1H-1,2,3-triazol-4-yl)-3-methoxy-1H-pyrrol-2-yl)methylene)ethan-1-aminium chloride] | > 100 | > 100 | – | 60.97 ± 5.40 | >100 | 82.1 ± 2.88 | > 82 | >100 | >100 | 98.64 ± 0.94 | >100 | > 100 | >100 | >100 µM | Extra- and intracellular lactate levels in the presence of Syro compared with Syro alone (HeLa cells [6]): no significant differences; Lactate efflux from vesicles seen by 13C NMR after NaCl pulse and MnCl2 [3]: no changes
7 | CCOC(=O)Oc1c(OC)cc(C(=O)O[C@@H]2C[C@@H]3CN4CCc5c([nH]c6cc(OC)ccc56)[C@H]4C[C@@H]3[C@H](C(=O)OC)[C@H]2OC)cc1OC [Syro, Syrosingopine, reference compound] | – | – | – | – | – | – | – | – | – | – | – | – | – | – | Intracellular lactate levels compared to DMSO (HeLa cells [6]; Syro alone 10 μM, 60 and 120 min (p < 0.0001)): significantly higher than DMSO
